M5 antag = blocks acetylcholine activation of human M5 receptor. P08912. inhibition, % at 3 µM. CHO-hM5 cells, Fluo-8 calcium fluorescence, ACh EC80. 360,000 tested, 0.59% active;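 active means inhibition above a per-plate cutoff, the mean of that plate's test compounds plus 3 SD, cut at about 27% in these data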
CHRM4 antagonist = CHRM4 antagonism in calcium assay; CHO-hM4 cells, ACh EC80, Fluo-8 calcium fluorescence; inhibition, % at 3 µM; 360,000 tested, 0.73% active; AID 624125;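 active means inhibition above its plate's cutoff, the mean inhibition of sample wells plus 3 SD, cut at about 27% in these data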
Target sequence (P08173 whole entry, looked up): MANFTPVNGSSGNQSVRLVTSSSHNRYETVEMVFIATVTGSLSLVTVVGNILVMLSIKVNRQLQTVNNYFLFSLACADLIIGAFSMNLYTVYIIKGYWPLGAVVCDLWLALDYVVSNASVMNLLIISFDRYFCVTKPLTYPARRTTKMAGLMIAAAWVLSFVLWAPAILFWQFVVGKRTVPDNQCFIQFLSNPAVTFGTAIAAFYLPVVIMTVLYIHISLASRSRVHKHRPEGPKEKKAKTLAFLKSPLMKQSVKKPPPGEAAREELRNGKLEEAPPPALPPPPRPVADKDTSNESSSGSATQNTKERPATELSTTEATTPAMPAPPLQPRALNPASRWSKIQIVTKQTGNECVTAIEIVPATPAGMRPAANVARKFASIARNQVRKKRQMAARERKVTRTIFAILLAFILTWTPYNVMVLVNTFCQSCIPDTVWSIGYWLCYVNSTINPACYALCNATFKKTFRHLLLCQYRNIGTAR
M4 ag = CHRM4 agonism in calcium assay | activation, % at 3 µM | 360,000 tested, 0.14% active | CHO-K1 hM4/Gqi5, Fluo-8 calcium fluorescence; vehicle 0%, full acetylcholine response 100%;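 active means activation above the run mean over all test wells plus 3 SD, cut at about 32% in these data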;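 further: peak over basal fluorescence ratio per well then scaled between controls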
CHRM4 PAM = CHRM4 positive allosteric modulation; 360,000 tested, 0.4% active; AID 624126; activation, % at 3 µM; CHO-K1 hM4/Gqi5, Fluo-8 calcium fluorescence, ACh EC20; 0% = ACh EC20, 100% = maximal ACh; P08173;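 active means activation above its plate's cutoff, the mean activation of sample wells plus 3 SD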
M5 PAM = potentiates acetylcholine response at human M5 receptor; 360,000 tested, 0.3% active; CHO-K1 hM5, Fluo-8 calcium, ACh EC20 PAM; 0% = ACh EC20, 100% = ACh EC100; activation, % at 3 µM;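 active means activation above the run cutoff, the mean activation of all test compounds plus 3 SD, cut at about 18% in these data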
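Assay system: CHO-K1 hM5 cells / Incubation: Fluo-8 loading 80 min at 37 °C plus 30 min room temperature / Technique: Fluo-8 calcium dye fluorescence, kinetic read / Repeats: single replicate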
M5 ag = agonists of human muscarinic M5 receptor (CHRM5). CHO-K1 hM5 cells, Fluo-8 calcium fluorescence; 0% DMSO wells, 100% maximal acetylcholine response. activation, % at 3 µM. 360,000 tested, 0.19% active;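 active means activation above the run's mean over test compounds plus 3 SD, cut at about 23% in these data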;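 further: signal is peak over basal fluorescence ratio across the kinetic read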
A number is an active result; 0 = inactive. An excerpt weighted towards active compounds, which were near 1.8% of everything screened.

SMILES | M5 antag | CHRM4 antagonist | M4 ag | CHRM4 PAM | M5 PAM | M5 ag
Cc1cccc(NC(=O)CCCN2C(=O)C3CC=CCC3C2=O)c1 (stereo not given) | 0 | 0 | 0 | 0 | 0 | 0
O=C(CNS(=O)(=O)c1cccs1)N1CCN(c2ccccc2F)CC1 | 0 | 0 | 0 | 17 | 0 | 0
O=C(NCc1ccco1)c1ccc2c(=O)n(Cc3ccco3)c(SCC(=O)N3CCCC3)nc2c1 | 0 | 41.8 | 0 | 0 | 0 | 0
CN(C)c1ccc(NC2=C(Cl)C(=O)c3ccccc3C2=O)cc1 | 34 | 36 | 0 | 0 | 0 | 0
Cc1ccc(C)c(N2C(=O)CN=C2Nc2ccccc2Cl)c1 | 0 | 0 | 0 | 21.7 | 0 | 0
CN(C)CC(=O)N[C@@H]1C=C[C@@H](CC(=O)NCCN2CCCCC2)O[C@@H]1CO | 0 | 0 | 0 | 0 | 0 | 0
CC1(C)Cc2c(sc3nc(N/N=C/c4ccccc4)[nH]c(=O)c23)CO1 | 0 | 0 | 0 | 0 | 25.0 | 0
CSc1nc2ccccc2n1Cc1c(Cl)cccc1Cl | 0 | 0 | 0 | 0 | 21 | 0
OC(C#CCN1CCCC1)(c1ccccc1)c1cccc(F)c1 (stereo not given) | 98 | 94 | 0 | 0 | 0 | 0
CCC1CCCCN1CCCNC(=O)c1ccc2c(c1)N(Cc1ccc(F)cc1)C(=O)c1ccccc1S2=O (stereo not given) | 0 | 29.4 | 0 | 0 | 0 | 0
O=C(NCc1ccc(F)cc1)C1CC(=O)N(CCc2ccccc2)C1 (stereo not given) | 0 | 0 | 0 | 0 | 19 | 0
C=CCN(c1ccccc1OC)S(=O)(=O)c1cccc(C(=O)OCC(=O)c2c(N)n(C)c(=O)n(C)c2=O)c1 | 26.9 | 0 | 0 | 0 | 0 | 0
CCn1nnc2cc(C(=O)Nc3cccc(S(=O)(=O)N(C)C)c3)ccc21 | 0 | 0 | 0 | 0 | 0 | 0
COc1cc(OC)cc(C(=O)NNC(=O)C2CCCC2)c1 | 0 | 0 | 0 | 0 | 0 | 0
CC(=NNC(=O)c1ccncc1)c1ccc(O)cc1O | 0 | 0 | 0 | 0 | 22 | 0
Oc1ccc(-c2n[nH]c(C(F)(F)F)c2-c2ccccc2)c(O)c1 | 63.6 | 46.8 | 0 | 0 | 0 | 0
S=C(NCCC(c1ccccc1)c1ccccc1)Nc1ccc(Cl)cc1 | 33 | 0 | 0 | 0 | 0 | 0
CCN(CC)c1ccc(C(=C2C=CC(=[N+](CC)CC)C=C2)c2ccc(N(CC)CC)cc2)cc1 | 35.6 | 43.1 | 0 | 0 | 0 | 0
CCC(=O)N1Cc2cc(C(=O)Nc3nccs3)nc(-c3cccc(-c4ccccc4OC)c3)c2[C@H]1CCO | 0 | 27 | 0 | 0 | 0 | 0
COc1ccc(CNC(=O)CCNS(=O)(=O)c2cc(Br)cnc2N)cc1 | 0 | 0 | 0 | 0 | 0 | 0
CC(C)c1ccc(OCC(=O)NC(=S)Nc2ccc3c4c(cccc24)CC3)cc1 | 0 | 30 | 0 | 0 | 0 | 0
Cc1cccc(NC(=O)CSc2nnc(Cc3ccccc3)o2)c1 | 0 | 0 | 0 | 0 | 0 | 0
c1ccc2cc(N3CCCCC3)ccc2c1 | 0 | 0 | 0 | 0 | 0 | 0
COc1ccc(NC(=O)CSc2nc(=O)n(CCN(C)C)c3c2CCCC3)cc1OC | 0 | 0 | 0 | 0 | 0 | 0
COc1ccc(C(=O)/C(=C\c2ccco2)N2C=CC=CC2=C(C#N)C#N)cc1 | 0 | 0 | 0 | 0 | 0 | 0
SMILES | M5 antag | CHRM4 antagonist | M4 ag | CHRM4 PAM | M5 PAM | M5 ag
O=c1c2cc(NC(=S)N3CCCC3)ccc2nc2n1CCCCC2 | 0 | 0 | 0 | 0 | 0 | 0
CCOC(=O)C1CN(S(=O)(=O)c2ccc(C)cc2)c2ccccc2O1 (stereo not given) | 0 | 0 | 0 | 0 | 0 | 0
O=C1NC(c2ccccc2)Nc2c1sc(=S)n2-c1ccccc1 (stereo not given) | 0 | 0 | 0 | 0 | 0 | 0
CC(=O)c1ccc(N2CCN(C(=O)/C=C/c3ccc(S(=O)(=O)NCc4ccco4)cc3)CC2)cc1 | 0 | 38 | 0 | 0 | 0 | 0
CCC(=O)Nc1c(-c2ccc(Cl)cc2)c(=O)c2ccccc2n1C | 0 | 0 | 0 | 0 | 0 | 0
COc1c(Cl)ccc(Cl)c1C(=O)NC(=S)N1CCOCC1 | 0 | 0 | 0 | 0 | 0 | 0
CC(NC(=O)/C=C/c1ccccc1)c1ccccc1 (stereo not given) | 0 | 0 | 0 | 0 | 0 | 30.8
Cc1[nH]c2ccc3ncccc3c2c1C | 0 | 0 | 0 | 0 | 0 | 0
Cc1cc(C)c2c(N)c(C(=O)Nc3ccc(F)cc3)sc2n1 | 0 | 0 | 0 | 26.9 | 0 | 0
COc1ccc(/C=C2\SC(=S)N(CCCC(=O)N3CCN(C)CC3)C2=O)cc1 | 0 | 0 | 0 | 0 | 33 | 0
COc1ccc(-c2ccc(C(=O)Nc3cccc(NS(C)(=O)=O)c3)c3occc23)c(C)c1 | 0 | 30.8 | 0 | 0 | 0 | 0
N#CC(=C1C=CC(=NO)C(Cl)=C1)c1ccc(Cl)cc1 | 0 | 39.2 | 0 | 0 | 0 | 0
COCCn1c(-c2ccc(OC)cc2)nc2ccccc21 | 0 | 0 | 0 | 0 | 0 | 0
CCN(CC)/C(=N\S(=O)(=O)c1ccccc1C)c1ccccc1 | 0 | 0 | 0 | 0 | 0 | 0
CCOC(=O)c1nnc(-c2ccccc2)nc1Sc1ccccc1Cl | 29.2 | 0 | 0 | 0 | 0 | 0
Clc1ccc(C=Cc2ccccn2)c(Cl)c1 | 0 | 0 | 0 | 0 | 0 | 0
O=C(COc1ccccc1)N1c2ccccc2Sc2ccccc21 | 0 | 0 | 0 | 0 | 0 | 0
C#CCOCCOCCOCCNc1nc(N2CCN(C(=O)CCCCCCCCCCNC(=O)[C@@H](CCSC)n3cc(CCO)nn3)CC2)nc(N2CCN(C(=O)CCCCCCCCCCNC(=O)[C@@H]([C@H](C)O)n3cc(C)nn3)CC2)n1 | 27 | 0 | 0 | 0 | 0 | 0
OC(c1ccc(Cl)c(Cl)c1)c1ncc(-c2ccccc2Cl)[nH]1 (stereo not given) | 0 | 0 | 0 | 0 | 0 | 0
COc1ccc(N(CC(=O)NCCc2ccccc2)C(=O)c2csnn2)cc1 | 32 | 0 | 0 | 0 | 0 | 0
CNS(=O)(=O)c1ccc(CNC[C@H]2O[C@@H](n3cnc4c(=O)[nH]c(N)nc43)[C@H](O)[C@@H]2O)cc1 | 0 | 0 | 0 | 0 | 0 | 0
COc1ccc(NC(=O)C2CCCN(CCCc3ccccc3)C2)cc1OCC(C)C (stereo not given) | 0 | 28.5 | 0 | 0 | 0 | 0
O=C1c2ccccc2C(Nc2ccc(F)c(Cl)c2)N1c1ccccn1 (stereo not given) | 0 | 0 | 0 | 0 | 0 | 0
CCOc1ccccc1NC(=O)C1CC(=O)n2ncnc2N1 (stereo not given) | 0 | 28 | 0 | 0 | 0 | 0
CCOC(=O)c1cnc2c(C)cc(Cl)cc2c1NCCCN1CCOCC1 | 0 | 0 | 0 | 0 | 0 | 0

Screens: PubChem, The Scripps Research Institute Molecular Screening Center
